According to ChEMBL document CHEMBL4014336 (J Med Chem, 2017):
In brackets after ≈: the same amount, converted by molar mass.

Legend:
Cynomolgus monkey [1] = test: Toxicity in cynomolgus monkey assessed as HPA axis activation by measuring cortisol level at 1 to 10 mg/kg for 7 days; assay type: organism-based, Macaca fascicularis; settings: in vivo, 168 h
Cynomolgus monkey [2] = test: Toxicity in cynomolgus monkey assessed as HPA axis activation by measuring DHEA level at 1 to 10 mg/kg for 7 days; assay type: organism-based, Macaca fascicularis; settings: in vivo, 168 h
in vivo [3] = settings: mouse, adipose tissue / plasma, iv, 5 mg/kg
[4] = Apparent elimination half life in mouse at 5 mg/kg, iv; assay type: ADME, organism-based; settings: in vivo, read-out: betat1/2(app) (converted)
[5] = Protein binding in mouse plasma; assay type: ADME, cell-free; settings: read-out: PPB (converted)
[6] = Total plasma clearance in mouse at 5 mg/kg, iv; assay type: ADME, organism-based
[7] = target: 11-beta-hydroxysteroid dehydrogenase type 2 (Rattus norvegicus, UniProt P50233); test: Inhibition of rat 11beta-HSD2
Chain of 11-beta-hydroxysteroid dehydrogenase type 2 (Rattus norvegicus, UniProt P50233) (P50233 whole entry): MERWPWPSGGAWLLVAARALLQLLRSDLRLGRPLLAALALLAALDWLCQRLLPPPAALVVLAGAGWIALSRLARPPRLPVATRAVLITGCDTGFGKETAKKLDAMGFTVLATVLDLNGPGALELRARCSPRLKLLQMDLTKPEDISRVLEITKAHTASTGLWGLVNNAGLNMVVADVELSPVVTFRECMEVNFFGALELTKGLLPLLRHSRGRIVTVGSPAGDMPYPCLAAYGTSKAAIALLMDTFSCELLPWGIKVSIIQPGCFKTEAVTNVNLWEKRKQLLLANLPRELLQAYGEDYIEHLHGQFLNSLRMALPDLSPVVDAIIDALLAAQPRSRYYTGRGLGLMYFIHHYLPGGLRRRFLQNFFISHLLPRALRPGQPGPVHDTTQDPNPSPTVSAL

[8] = Permeability from basolateral to apical side in human Caco2 cells; assay type: ADME, cell-based; settings: Caco-2, read-out: permeability
HepG2 = test: Cytotoxicity against human HepG2 cells at 80 uM; assay type: cell-based; settings: hepg2, 80 µM
In short: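 HepG2 cells exposed at 80 μM; cytotoxicity assessed.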

[9] = Total plasma clearance in dog at 1 mg/kg, iv; assay type: ADME, organism-based, Canis lupus familiaris
[10] = Apparent elimination half life in cynomolgus monkey at 1 mg/kg, iv; assay type: ADME, organism-based, Macaca fascicularis; settings: in vivo, read-out: betat1/2(app) (converted)
in vivo [11] = settings: mouse, brain / plasma, iv, 5 mg/kg
Cynomolgus monkey [12] = test: In vivo inhibition of 11beta-HSD1 in non-fasting diet-induced obese cynomolgus monkey assessed as decrease in corticosterone excursion in plasma pretreated via oral gavage for 30 mins followed by DHC administration measured up to 60 mins by enzyme immunosorbent assay; assay type: functional; settings: Macaca fascicularis
In short: (§1)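 Cynomolgus monkeys given test compound at a predetermined time before the experiment, chosen from its pharmacokinetics. Substrate DHC (rodent substrate, used in place of cortisone) given afterwards. Blood sampled at various times. Design otherwise similar to the mouse DHC challenge.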

[13] = Protein binding in rat plasma; assay type: ADME, cell-free; settings: read-out: PPB (converted)
[14] = Oral bioavailability in mouse at 10 mg/kg; assay type: ADME, organism-based; settings: in vivo
Cynomolgus monkey [15] = test: In vivo inhibition of 11beta-HSD1 in non-fasting diet-induced obese cynomolgus monkey assessed as plasma concentration required to show decrease in corticosterone excursion pretreated via oral gavage for 30 mins followed by DHC administration measured up to 60 mins by enzyme immunosorbent assay; assay type: functional, organism-based; settings: Macaca fascicularis; in short: as §1
[16] = Volume of distribution at steady state in mouse at 5 mg/kg, iv; assay type: ADME, organism-based; settings: in vivo, read-out: Vdss
[17] = Inhibition of cynomolgus monkey 11beta-HSD2; parameters: species or system Macaca fascicularis
[18] = target: 11-beta-hydroxysteroid dehydrogenase 1 (Mus musculus, UniProt P50172); test: Inhibition of 11beta-HSD1 in mouse 3T3L1 cells; assay type: cell-based
Chain of 11-beta-hydroxysteroid dehydrogenase 1 (P50172 whole entry): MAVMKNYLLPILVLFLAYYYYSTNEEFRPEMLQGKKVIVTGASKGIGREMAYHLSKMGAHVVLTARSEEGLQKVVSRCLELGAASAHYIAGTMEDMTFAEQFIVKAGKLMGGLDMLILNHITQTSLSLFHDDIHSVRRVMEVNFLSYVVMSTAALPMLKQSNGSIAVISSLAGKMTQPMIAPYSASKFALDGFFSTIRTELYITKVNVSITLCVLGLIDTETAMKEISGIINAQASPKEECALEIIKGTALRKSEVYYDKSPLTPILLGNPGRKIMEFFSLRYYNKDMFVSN
In short: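 Mouse adipocyte-like 3T3-L1 cell line, not genetically manipulated, so that inhibition acts on the cells' native mouse 11β-HSD1 activity.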

Plasma [19] = test: Drug metabolism in rat plasma assessed as ketone A formation at […], iv; assay type: ADME, organism-based; settings: in vivo
[20] = Oral bioavailability in cynomolgus monkey at 3 mg/kg; assay type: ADME, organism-based, Macaca fascicularis; settings: in vivo
[21] = target: 11-beta-hydroxysteroid dehydrogenase type 2 (Homo sapiens, UniProt P80365); test: Inhibition of human 11beta-HSD2 up to 30 uM
Chain of 11-beta-hydroxysteroid dehydrogenase type 2 (Homo sapiens, UniProt P80365) (P80365 whole entry): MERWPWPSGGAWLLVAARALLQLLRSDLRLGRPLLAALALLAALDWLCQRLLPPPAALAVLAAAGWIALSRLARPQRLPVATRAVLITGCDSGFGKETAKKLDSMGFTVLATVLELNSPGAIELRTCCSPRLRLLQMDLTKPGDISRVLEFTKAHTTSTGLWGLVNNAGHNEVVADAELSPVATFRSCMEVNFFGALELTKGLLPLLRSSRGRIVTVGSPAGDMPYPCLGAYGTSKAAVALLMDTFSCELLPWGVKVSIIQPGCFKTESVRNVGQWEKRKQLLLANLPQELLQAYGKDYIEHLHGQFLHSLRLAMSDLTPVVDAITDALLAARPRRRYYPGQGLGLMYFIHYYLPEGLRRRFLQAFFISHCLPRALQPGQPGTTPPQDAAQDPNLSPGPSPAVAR
In short: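 Human 11β-HSD2 counter-screen in vitro; compound tested up to 30 μM.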

Rattus norvegicus = test: MRT in rat at […], iv; assay type: ADME, organism-based; settings: in vivo
Liver = test: Metabolic stability in mouse liver microsomes assessed as parent compound remaining after 10 mins; assay type: ADME, microsome; settings: microsomes, 10 min
In short: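 Parent compound remaining after a 10 min incubation with human, mouse or rat liver microsomes.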

[22] = Metabolic stability in cynomolgus monkey liver microsomes assessed as UGT-mediated glucuronidation of compound by measuring half life in presence of UDPGA; assay type: ADME, Macaca fascicularis
In short: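 Liver microsomal glucuronidation incubations in the presence of UDPGA; parent half-life determined.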

[23] = AUC (0 to 24 hrs) in rat at […], iv; assay type: ADME, organism-based; parameters: time < 24 hr, dose 7.7 mg/kg, route intravenous; settings: in vivo
[24] = Aqueous solubility of the compound in pH 6.5 solution; assay type: physicochemical; settings: pH 6.5, pH 6.5
In short: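 Aqueous solubility measured at pH 6.5.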

Plasma [25] = test: Drug uptake in po dosed non-fasting diet-induced obese mouse plasma after 3 hrs; assay type: ADME, organism-based; settings: in vivo
In short: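 Nonfasting diet-induced obese male mice, groups of n = 6 matched for body weight. Tail bleed at −60 min, then oral dosing with vehicle (0.5% Methocel, 0.1% Tween 80 in water) or drug. DHC 10 mg/kg given orally 60 min later. Bleeds at 30, 60 and 120 min after DHC. Plasma corticosterone measured by enzyme immunosorbent assay. Drug levels measured in terminal bleed samples.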

[26] = Apparent elimination half life in dog at 1 mg/kg, iv; assay type: ADME, organism-based, Canis lupus familiaris; settings: in vivo, read-out: betat1/2(app) (converted)

O=C(CC1(c2ccccc2)C2CC3CC1CC(C2)C3O)N1CC(O)C1 (stereo in doubt; form 2)
Activity (Cynomolgus monkey [1]): Non-Toxic | Activity (Cynomolgus monkey [2]): Non-Toxic | Kp (in vivo [3]): 0.15 | half-life [4]: 2 h | fraction unbound [5]: 0.37 | clearance [6]: 50 mL/min/kg | IC50 [7]: 3.5 µM | Papp B→A [8]: 28.5 ×10⁻⁶ cm/s | Activity (HepG2): Non-Toxic | clearance [9]: 11 mL/min/kg | half-life [10]: 6 h | Kp (in vivo [11]): < 0.1 | ED50 (Cynomolgus monkey [12]): 0.12 mg/kg | fraction unbound [13]: 0.35 | bioavailability [14]: 56% | EC50 (Cynomolgus monkey [15]): 0.075 µM | Vd [16]: 2 L/kg | IC50 [17]: 48 µM | IC50 [18]: 0.0286 µM | Drug metabolism (Plasma [19]): Metabolite_Detected | bioavailability [20]: 57% | inhibition (INH) [21]: Not Active | MRT (Rattus norvegicus): 1.3 h | Stability (Liver): 80% | half-life [22]: > 3.33 h | AUC(0-t) at 24 h [23]: 6 µM·h | solubility [24]: 1800 µg/mL (≈ 5.27 mM) | Drug uptake (Plasma [25]): Dose-dependent effect | half-life [26]: 7.4 h
